Consider 31 molecules from ChEMBL document CHEMBL3351558, “Picomolar Inhibitors of HIV-1 Reverse Transcriptase: Design and Crystallography of Naphthyl Phenyl Ethers” (ACS Med Chem Lett, 2014).

Data set [1] has as its system Human immunodeficiency virus 1. The data set is described as follows: Antiviral activity against wild type HIV1 harboring reverse transcriptase K103N/Y181C mutant infected in human MT2 cells assessed as protection from virus-induced cytopathicity by MTT assay. The class given is functional, organism-based.
The subject of data set [2] is Human immunodeficiency virus 1. Put plainly: Antiviral activity against wild type HIV1 harboring reverse transcriptase Y181C mutant infected in human MT2 cells assessed as protection from virus-induced cytopathicity by MTT assay. It counts as functional, organism-based.
A short description of data set [3]: Cytotoxicity against human MT2 cells assessed as reduction in cell viability by MTT assay. The class given is cell-based. For orientation: Tetrazolium dyes change colour on reduction, which living cells bring about.
Data set [4] concerns Human immunodeficiency virus 1. Put plainly: Antiviral activity against wild type HIV1 3B infected in human MT2 cells assessed as protection from virus-induced cytopathicity by MTT assay. The class given is functional, organism-based. The note with it: Human immunodeficiency virus 1, 3B. A general note: Protection from cytopathic effect is a common read-out in antiviral testing.

Data set [5] in a line: Aqueous solubility of the compound at pH 6.5 after 48 hrs by shake-flask method. It counts as physicochemical. In a few lines:
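Shake-flask method: excess solid stirred in Britton–Robinson buffer, pH 6.5, for 48 h at 25 °C. The supernatant was passed through a 0.2 μm filter and quantified by UV–vis spectrophotometry. Piroxicam served as the control.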

Setting [6] is: Human immunodeficiency virus 1, MT2, read-out: EC50.

In brackets after ≈: the same amount, converted by molar mass. Some results are limits rather than exact numbers.

Take `N#Cc1cc2c(Oc3ccc(F)cc3OCCn3ccc(=O)[nH]c3=O)cc(Cl)cn2c1`: the EC50 (as a rule, the midpoint of the concentration-response curve) came to 110 nM in data set [1] (setting [6]), 160 nM in data set [2] (setting [6]) and 2.5 nM in data set [4]. Moreover, in data set [3], the CC50 (usually the concentration that lowers cell viability or growth by half) amounted to 15000 nM.

With `N#Cc1ccc2c(Oc3ccccc3OCCn3ccc(=O)[nH]c3=O)cc(F)cc2c1`, the values for the EC50 in data set [1] (setting [6]), in data set [2] (setting [6]) and in data set [4] were 6 nM, 8 nM and 1.1 nM, respectively. For the same molecule, in data set [3], the CC50 was over 100000 nM.

Consider `N#Cc1ccc2c(Oc3ccccc3OCCn3ccc(=O)[nH]c3=O)cc(Cl)cc2c1`, for which the EC50 amounted to 7.5 nM in data set [1] (setting [6]), 13 nM in data set [2] (setting [6]) and 2.2 nM in data set [4]. The half-maximal cytotoxic concentration (CC50) in data set [3] stood at 24000 nM.

On to `N#C/C=C/c1cc(F)cc(Oc2ccc(F)cc2OCCn2ccc(=O)[nH]c2=O)c1`, for which the figures for the EC50 in data set [1] (setting [6]) and in data set [2] (setting [6]) were 85 nM and 16 nM, respectively. Moreover, in data set [5], the thermodynamic solubility (commonly the concentration in solution at equilibrium with solid) at 48 h turned out to be 10.8 µg/mL (≈ 26.3 µM).

In the case of `N#Cc1cc2c(Oc3ccccc3OCCn3ccc(=O)[nH]c3=O)cc(F)cn2c1`, the EC50 in data set [1] (setting [6]) amounted to 68 nM; in data set [2] (setting [6]), 170 nM; in data set [4] it was 0.7 nM. In addition, in data set [3], the CC50 came to 40000 nM.

For `N#Cc1ccc2c(Oc3ccc(F)cc3OCCn3ccc(=O)[nH]c3=O)cc(Cl)cc2c1`, the results for the EC50 in data set [1] (setting [6]), in data set [2] (setting [6]) and in data set [4] were 46 nM, 5.3 nM and 4.5 nM, respectively. Besides, in data set [3], the CC50 stood at 16000 nM.

As for `N#Cc1cc2c(Oc3ccccc3OCCn3ccc(=O)[nH]c3=O)cc(Cl)cc2o1`, the EC50 in data set [1] (setting [6]) is 260 nM; in data set [2] (setting [6]), 1900 nM; in data set [4] it was 19 nM. Moreover, the CC50 in data set [3] is over 100000 nM.

`N#Cc1cc2c(Oc3ccccc3OCCn3ccc(=O)[nH]c3=O)cccc2o1`: the values for the EC50 in data set [1] (setting [6]), in data set [2] (mt2) and in data set [4] were 420 nM, “Not Active” and 18 nM, respectively. In data set [3], the CC50 is over 100000 nM.

As for `O=c1ccn(CCOc2ccccc2Oc2cccc3ccccc23)c(=O)[nH]1`, the EC50 in data set [1] (setting [6]) came out at 5000 nM; in data set [2] (setting [6]), 5700 nM; in data set [4], 60 nM. Moreover, the CC50 in data set [3] is 80000 nM.

In the case of `N#Cc1ccc2c(Oc3ccc(F)cc3OCCn3ccc(=O)[nH]c3=O)cc(F)cc2c1`, the figures for the EC50 in data set [1] (setting [6]), in data set [2] (setting [6]) and in data set [4] were 21 nM, 5.6 nM and 1.9 nM, respectively. Besides, the CC50 in data set [3] was over 100000 nM.

As for `CN1C(C(=O)Nc2ccccn2)=C(O)c2ccccc2S1(=O)=O` [PIROXICAM], the thermodynamic solubility at 48 h in data set [5] was 5 µg/mL (≈ 15.1 µM).

Turning to `N#Cc1ccc2c(Oc3ccc(Cl)cc3OCCn3ccc(=O)[nH]c3=O)cc(Cl)cc2c1`, the values for the EC50 in data set [1] (setting [6]), in data set [2] (setting [6]) and in data set [4] were 250 nM, 49 nM and 11 nM, respectively. Also, the CC50 in data set [3] came out at 20000 nM.

Take `N#C/C=C/c1cc(Cl)cc(Oc2ccccc2OCCn2ccc(=O)[nH]c2=O)c1`: the EC50 was determined as 24 nM in data set [1] (setting [6]), 46 nM in data set [2] (setting [6]) and 0.31 nM in data set [4]. The CC50 in data set [3] was 18000 nM. Moreover, the thermodynamic solubility at 48 h in data set [5] is 510 µg/mL (≈ 1240 µM).

For `O=c1ccn(CCOc2ccccc2Oc2cccc3cc(Cl)ccc23)c(=O)[nH]1`, the EC50 in data set [1] (setting [6]) is 710 nM; in data set [2] (setting [6]) it was 1000 nM; in data set [4], 14 nM. Besides, the CC50 in data set [3] is over 100000 nM.

For the molecule `N#Cc1ccc2c(Oc3ccccc3OCCn3ccc(=O)[nH]c3=O)cccc2c1`, the values for the EC50 in data set [1] (setting [6]), in data set [2] (setting [6]) and in data set [4] were 15 nM, 19 nM and 0.53 nM, respectively. In addition, in data set [3], the CC50 was over 100000 nM. This molecule registered a solubility (thermodynamic) at 48 h in data set [5] of 4.3 µg/mL (≈ 10.8 µM).

As to `N#Cc1cc2c(Oc3ccccc3OCCn3ccc(=O)[nH]c3=O)cccc2[nH]1`, the EC50 in data set [1] (setting [6]) was determined as 5500 nM; in data set [2] (setting [6]), 38000 nM; in data set [4], 56 nM. In addition, the CC50 in data set [3] worked out at 72000 nM.

In the case of `N#Cc1cc2c(Oc3ccccc3OCCn3ccc(=O)[nH]c3=O)cccn2c1`, the EC50 amounted to 11 nM in data set [1] (setting [6]), 310 nM in data set [2] (setting [6]) and 0.38 nM in data set [4]. The CC50 in data set [3] was over 100000 nM.

As to `Cc1ccc2c(Oc3ccccc3OCCn3ccc(=O)[nH]c3=O)cccc2c1`, the EC50 in data set [1] (setting [6]) came to 15000 nM; in data set [2] (setting [6]), 12000 nM; in data set [4], 250 nM. The CC50 in data set [3] was 40000 nM.

Take `Cc1cc(Oc2ccccc2OCCn2ccc(=O)[nH]c2=O)c2cc(C#N)[nH]c2c1`: the EC50 in data set [1] (setting [6]) is 800 nM; in data set [2] (mt2), “Not Active”; in data set [4], 10 nM. In addition, the CC50 in data set [3] turned out to be 1200 nM.

With `N#Cc1cc2c(Oc3ccc(Cl)cc3OCCn3ccc(=O)[nH]c3=O)cccc2o1`, the figures for the EC50 result in data set [1] (mt2), in data set [2] (mt2) and in data set [4] were “Not Active”, “Not Active” and 7 nM, respectively. In addition, the CC50 in data set [3] turned out to be 7000 nM.

For the molecule `N#Cc1ccc2c(Oc3ccc(F)cc3OCCn3ccc(=O)[nH]c3=O)cccc2c1`, the EC50 is 48 nM in data set [1] (setting [6]), 10 nM in data set [2] (setting [6]) and 0.49 nM in data set [4]. The CC50 in data set [3] is over 100000 nM.

Turning to `N#Cc1cc2c(Oc3ccccc3OCCn3ccc(=O)[nH]c3=O)cc(Cl)cn2c1`, the EC50 in data set [1] (setting [6]) worked out at 22 nM; in data set [2] (setting [6]), 220 nM; in data set [4], 3.7 nM. The CC50 in data set [3] stood at 39000 nM.

Consider `N#Cc1ccc2c(Oc3ccc(Cl)cc3OCCn3ccc(=O)[nH]c3=O)cc(F)cc2c1`, for which the EC50 is 150 nM in data set [1] (setting [6]), 32 nM in data set [2] (setting [6]) and 5 nM in data set [4]. In addition, the CC50 in data set [3] came to 18000 nM.

As for `N#Cc1ccc2c(Oc3ccc(Cl)cc3OCCn3ccc(=O)[nH]c3=O)cccc2c1`, the EC50 worked out at 150 nM in data set [1] (setting [6]), 48 nM in data set [2] (setting [6]) and 1.5 nM in data set [4]. Also, in data set [3], the CC50 is over 100000 nM.

With `Cc1ccnc2c1NC(=O)c1cccnc1N2C1CC1` [NEVIRAPINE], the EC50 result in data set [1] (mt2) and in data set [2] (mt2) was “Not Active” throughout. Also, the cytotoxic concentration (CC50) in data set [3] was over 100000 nM.

Turning to `N#Cc1cc2c(Oc3ccc(F)cc3OCCn3ccc(=O)[nH]c3=O)cccn2c1`, the EC50 in data set [1] (setting [6]) was 220 nM; in data set [2] (setting [6]), 600 nM; in data set [4] it was 2.7 nM. Besides, in data set [3], the CC50 worked out at 100000 nM.

Consider `O=c1ccn(CCOc2ccccc2Oc2cc(Cl)cc3cc(Cl)ccc23)c(=O)[nH]1`, for which the half-maximal effective concentration (EC50) was 520 nM in data set [1] (setting [6]), 430 nM in data set [2] (setting [6]) and 38 nM in data set [4]. The CC50 in data set [3] stood at 45000 nM.

For `N#Cc1cc2c(Oc3ccc(F)cc3OCCn3ccc(=O)[nH]c3=O)cccc2o1`, the values for the EC50 in data set [1] (setting [6]), in data set [2] (setting [6]) and in data set [4] were 4000 nM, 3500 nM and 40 nM, respectively. Besides, the CC50 in data set [3] was over 100000 nM.

On to `N#Cc1cc2c(Oc3ccccc3OCCn3ccc(=O)[nH]c3=O)cc(Cl)cc2[nH]1`, for which the EC50 in data set [1] (setting [6]) came out at 2700 nM; in data set [2] (setting [6]), 27000 nM; in data set [4], 340 nM. Also, the CC50 in data set [3] was determined as 81000 nM.

As to `N#C/C=C/c1cc(Cl)cc(Oc2ccc(Cl)cc2OCCn2ccc(=O)[nH]c2=O)c1`, the results for the EC50 in data set [1] (setting [6]) and in data set [2] (setting [6]) were 220 nM and 49 nM, respectively.

Turning to `N#Cc1cc2c(Oc3ccc(F)cc3OCCn3ccc(=O)[nH]c3=O)cc(F)cn2c1`, the EC50 in data set [1] (setting [6]) came out at 10 nM; in data set [2] (setting [6]) it was 250 nM; in data set [4] it was 0.4 nM. Moreover, in data set [3], the CC50 amounted to 50000 nM. In data set [5], this molecule came in with a solubility (thermodynamic) at 48 h of 43.8 µg/mL (≈ 103 µM).
